Results from ChEMBL document CHEMBL3872252, “New bithiazolyl hydrazones: Novel synthesis, characterization and antitubercular evaluation” (Bioorg Med Chem Lett, 2017).
≈ marks a conversion by molar mass, not a printed value.

Columns and labels:
[1] = Antitubercular activity against Mycobacterium tuberculosis H37Ra ATCC 25177 dormant stage infected in human THP1 cells measured on day 12 by nitrate reductase assay; type: functional, THP-1; details: ATCC 25177, 288 h
[2] = Antitubercular activity against Mycobacterium tuberculosis H37Ra ATCC 25177 active stage infected in human THP1 cells measured on day 8 by nitrate reductase assay; type: functional, THP-1; details: ATCC 25177, 192 h
[3] = Antitubercular activity against Mycobacterium tuberculosis H37Ra ATCC 25177 active stage measured on day 8 by XTT reduction menadione based two-fold dilution assay; type: functional; details: ATCC 25177, 192 h
Procedure, shortened: (§1)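 M. tuberculosis H37Ra ATCC 25177 was exposed to 0.7–100 μg/mL in two-fold steps (0.7, 1.5, 3.1 … 100). Active stage was read after 8 days and dormant stage after 12 days of incubation. Inhibition was read by XTT reduction menadione assay (XRMA), absorbance 470 nm. MIC90 is the concentration giving ≥90% inhibition (µg/mL).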

[4] = Antitubercular activity against Mycobacterium tuberculosis H37Ra ATCC 25177 dormant stage measured on day 12 by XTT reduction menadione based two-fold dilution assay; type: functional; details: ATCC 25177, 288 h; procedure, shortened: as §1
[5] = Antitubercular activity against Mycobacterium bovis BCG ATCC 35743 active stage measured on day 8 by nitrate reductase based two-fold dilution assay; type: functional, Mycobacterium bovis BCG str. ATCC 35743; details: Mycobacterium tuberculosis variant bovis BCG, ATCC 35743, 192 h
[6] = Antitubercular activity against Mycobacterium bovis BCG ATCC 35743 dormant stage measured on day 12 by nitrate reductase based two-fold dilution assay; type: functional, Mycobacterium bovis BCG str. ATCC 35743; details: Mycobacterium tuberculosis variant bovis BCG, ATCC 35743, 288 h
[7] = Cytotoxicity against human THP1 cells by MTT assay; type: toxicity, cell-based, THP-1; details: for GI50: THP1 cells; for GI90: thp-1
[8] = Cytotoxicity against human MCF7 cells by MTT assay; type: toxicity, cell-based; details: for GI50: MCF7 cells; for GI90: mcf7
[9] = Cytotoxicity against human HCT116 cells by MTT assay; type: toxicity, cell-based, HCT-116; details: for GI50: HCT116 cells; for GI90: hct-116
[10] = Selectivity index, ratio of GI50 for human MCF7 cells to MIC90 for Mycobacterium tuberculosis H37Ra ATCC 25177 active stage; type: toxicity, cell-based; details: read-out: Selectivity Index
Procedure, shortened: (§2)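 Cytotoxicity was measured on human MCF-7, HCT116 and THP-1 cells by MTT assay, with paclitaxel as reference. GI50 is the concentration inhibiting 50% of cell growth. The selectivity index is GI50 for the given cell line divided by MIC90 for the given mycobacterial strain and stage.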

[11] = Selectivity index, ratio of GI50 for human MCF7 cells to MIC90 for Mycobacterium tuberculosis H37Ra ATCC 25177 dormant stage; type: toxicity, cell-based; details: read-out: Selectivity Index
Procedure, shortened: (§3)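 Cytotoxicity was measured on human MCF-7, HCT116 and THP-1 cells by MTT assay, with paclitaxel as reference. The selectivity index is GI50 for the given cell line divided by MIC90 for the given mycobacterial strain and stage.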

[12] = Selectivity index, ratio of GI50 for human MCF7 cells to MIC90 for Mycobacterium bovis BCG ATCC 35743 active stage; type: toxicity, cell-based; details: read-out: Selectivity Index; procedure, shortened: as §2
[13] = Selectivity index, ratio of GI50 for human MCF7 cells to MIC90 for Mycobacterium bovis BCG ATCC 35743 dormant stage; type: toxicity, cell-based; details: read-out: Selectivity Index; procedure, shortened: as §3
[14] = Selectivity index, ratio of GI50 for human HCT116 cells to MIC90 for Mycobacterium tuberculosis H37Ra ATCC 25177 active stage; type: toxicity, cell-based, HCT-116; details: read-out: Selectivity Index; procedure, shortened: as §2
[15] = Selectivity index, ratio of GI50 for human HCT116 cells to MIC90 for Mycobacterium tuberculosis H37Ra ATCC 25177 dormant stage; type: toxicity, cell-based, HCT-116; details: read-out: Selectivity Index; procedure, shortened: as §3
[16] = Selectivity index, ratio of GI50 for human HCT116 cells to MIC90 for Mycobacterium bovis BCG ATCC 35743 active stage; type: toxicity, cell-based, HCT-116; details: read-out: Selectivity Index; procedure, shortened: as §2
[17] = Selectivity index, ratio of GI50 for human HCT116 cells to MIC90 for Mycobacterium bovis BCG ATCC 35743 dormant stage; type: toxicity, cell-based, HCT-116; details: read-out: Selectivity Index; procedure, shortened: as §3
[18] = Selectivity index, ratio of GI50 for human THP1 cells to MIC90 for Mycobacterium tuberculosis H37Ra ATCC 25177 active stage; type: toxicity, cell-based, THP-1; details: read-out: Selectivity Index; procedure, shortened: as §2
[19] = Selectivity index, ratio of GI50 for human THP1 cells to MIC90 for Mycobacterium tuberculosis H37Ra ATCC 25177 dormant stage; type: toxicity, cell-based, THP-1; details: read-out: Selectivity Index; procedure, shortened: as §3
[20] = Selectivity index, ratio of GI50 for human THP1 cells to MIC90 for Mycobacterium bovis BCG ATCC 35743 active stage; type: toxicity, cell-based, THP-1; details: read-out: Selectivity Index; procedure, shortened: as §2
[21] = Selectivity index, ratio of GI50 for human THP1 cells to MIC90 for Mycobacterium bovis BCG ATCC 35743 dormant stage; type: toxicity, cell-based, THP-1; details: read-out: Selectivity Index; procedure, shortened: as §3
[22] = tested on: Escherichia coli; assay: Antibacterial activity against Escherichia coli; type: functional
[23] = tested on: Pseudomonas aeruginosa; assay: Antibacterial activity against Pseudomonas aeruginosa; type: functional
[24] = tested on: Staphylococcus aureus; assay: Antibacterial activity against Staphylococcus aureus; type: functional
[25] = tested on: Bacillus subtilis; assay: Antibacterial activity against Bacillus subtilis; type: functional
[26] = tested on: Escherichia coli; assay: Growth inhibition of Escherichia coli at 30 ug/ml; type: functional; details: read-out: GI
[27] = tested on: Escherichia coli; assay: Growth inhibition of Escherichia coli at 10 ug/ml; type: functional; details: read-out: GI
[28] = tested on: Escherichia coli; assay: Growth inhibition of Escherichia coli at 3 ug/ml; type: functional; details: read-out: GI
Procedure, shortened: (§4)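 Screened against Gram-negative E. coli and P. aeruginosa and Gram-positive S. aureus and B. subtilis. Compound was tested at 3 µg/ml, and the read-out is percent growth inhibition.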

[29] = tested on: Pseudomonas aeruginosa; assay: Growth inhibition of Pseudomonas aeruginosa at 30 ug/ml; type: functional; details: read-out: GI
[30] = tested on: Pseudomonas aeruginosa; assay: Growth inhibition of Pseudomonas aeruginosa at 10 ug/ml; type: functional; details: read-out: GI
[31] = tested on: Pseudomonas aeruginosa; assay: Growth inhibition of Pseudomonas aeruginosa at 3 ug/ml; type: functional; details: read-out: GI; procedure, shortened: as §4
[32] = tested on: Staphylococcus aureus; assay: Growth inhibition of Staphylococcus aureus at 30 ug/ml; type: functional; details: read-out: GI
[33] = tested on: Staphylococcus aureus; assay: Growth inhibition of Staphylococcus aureus at 10 ug/ml; type: functional; details: read-out: GI
[34] = tested on: Staphylococcus aureus; assay: Growth inhibition of Staphylococcus aureus at 3 ug/ml; type: functional; details: read-out: GI; procedure, shortened: as §4
[35] = tested on: Bacillus subtilis; assay: Growth inhibition of Bacillus subtilis at 30 ug/ml; type: functional; details: read-out: GI
[36] = tested on: Bacillus subtilis; assay: Growth inhibition of Bacillus subtilis at 10 ug/ml; type: functional; details: read-out: GI
[37] = tested on: Bacillus subtilis; assay: Growth inhibition of Bacillus subtilis at 3 ug/ml; type: functional; details: read-out: GI; procedure, shortened: as §4

SMILES: C/C(=N\Nc1nc(-c2ccc(C)cc2)cs1)c1sc(-c2ccccc2)nc1C
- MIC90 [1]: > 100 µg/mL
- MIC90 [2]: > 100 µg/mL
- IC50 [3]: 0.16 µg/mL (≈ 0.395 µM)
- MIC90 [3]: > 100 µg/mL
- IC50 [4]: 0.075 µg/mL (≈ 0.185 µM)
- MIC90 [4]: > 100 µg/mL
- IC50 [5]: 5.21 µg/mL (≈ 12.9 µM)
- MIC90 [5]: 19.7 µg/mL (≈ 48.6 µM)
- IC50 [6]: 5.29 µg/mL (≈ 13.1 µM)
- MIC90 [6]: 57.5 µg/mL (≈ 142 µM)
- GI50 [7]: > 100 µg/mL
- GI90 [7]: > 100 µg/mL
- GI50 [8]: > 100 µg/mL
- GI90 [8]: > 100 µg/mL
- GI50 [9]: > 100 µg/mL
- GI90 [9]: > 100 µg/mL
- selectivity ratio [10]: 1
- selectivity ratio [11]: 1
- selectivity ratio [12]: 5
- selectivity ratio [13]: 2
- selectivity ratio [14]: 1
- selectivity ratio [15]: 1
- selectivity ratio [16]: 5
- selectivity ratio [17]: 2
- selectivity ratio [18]: 1
- selectivity ratio [19]: 1
- selectivity ratio [20]: 5
- selectivity ratio [21]: 2
- IC50 [22]: 0.454 µg/mL (≈ 1.12 µM)
- MIC [22]: 1.43 µg/mL (≈ 3.53 µM)
- IC50 [23]: 0.587 µg/mL (≈ 1.45 µM)
- MIC [23]: 1.53 µg/mL (≈ 3.78 µM)
- IC50 [24]: 0.624 µg/mL (≈ 1.54 µM)
- MIC [24]: 2.46 µg/mL (≈ 6.08 µM)
- IC50 [25]: 0.742 µg/mL (≈ 1.83 µM)
- MIC [25]: 2.95 µg/mL (≈ 7.29 µM)
- inhibition of growth at 30 µg/mL [26]: 97%
- inhibition of growth at 10 µg/mL [27]: 94.1%
- inhibition of growth at 3 µg/mL [28]: 92.2%
- inhibition of growth at 30 µg/mL [29]: 98.8%
- inhibition of growth at 10 µg/mL [30]: 95.6%
- inhibition of growth at 3 µg/mL [31]: 93.4%
- inhibition of growth at 30 µg/mL [32]: 97.1%
- inhibition of growth at 10 µg/mL [33]: 94%
- inhibition of growth at 3 µg/mL [34]: 91.9%
- inhibition of growth at 30 µg/mL [35]: 96.9%
- inhibition of growth at 10 µg/mL [36]: 93.5%
- inhibition of growth at 3 µg/mL [37]: 91.3%

SMILES: C/C(=N\Nc1nc(-c2ccc(Cl)cc2)cs1)c1sc(-c2ccccc2)nc1C
- MIC90 [1]: > 100 µg/mL
- MIC90 [2]: > 100 µg/mL
- IC50 [3]: 0.12 µg/mL (≈ 0.282 µM)
- MIC90 [3]: > 100 µg/mL
- IC50 [4]: 0.24 µg/mL (≈ 0.565 µM)
- MIC90 [4]: > 100 µg/mL
- IC50 [5]: 17 µg/mL (≈ 40 µM)
- MIC90 [5]: 77.8 µg/mL (≈ 183 µM)
- IC50 [6]: 26.6 µg/mL (≈ 62.5 µM)
- MIC90 [6]: 83.7 µg/mL (≈ 197 µM)
- GI50 [7]: > 100 µg/mL
- GI90 [7]: > 100 µg/mL
- GI50 [8]: > 100 µg/mL
- GI90 [8]: > 100 µg/mL
- GI50 [9]: > 100 µg/mL
- GI90 [9]: > 100 µg/mL
- selectivity ratio [10]: 1
- selectivity ratio [11]: 1
- selectivity ratio [12]: 1
- selectivity ratio [13]: 1
- selectivity ratio [14]: 1
- selectivity ratio [15]: 1
- selectivity ratio [16]: 1
- selectivity ratio [17]: 1
- selectivity ratio [18]: 1
- selectivity ratio [19]: 1
- selectivity ratio [20]: 1
- selectivity ratio [21]: 1
- inhibition of growth at 30 µg/mL [26]: 89.7%
- inhibition of growth at 10 µg/mL [27]: 80.4%
- inhibition of growth at 3 µg/mL [28]: 69.1%
- inhibition of growth at 30 µg/mL [29]: 90.6%
- inhibition of growth at 10 µg/mL [30]: 80.3%
- inhibition of growth at 3 µg/mL [31]: 67.7%
- inhibition of growth at 30 µg/mL [32]: 89.2%
- inhibition of growth at 10 µg/mL [33]: 79.3%
- inhibition of growth at 3 µg/mL [34]: 67.1%
- inhibition of growth at 30 µg/mL [35]: 88.4%
- inhibition of growth at 10 µg/mL [36]: 77.7%
- inhibition of growth at 3 µg/mL [37]: 64.5%
